Measured values published in ChEMBL document CHEMBL5055631, “Antitumor properties of novel sesquiterpene lactone analogs as NFκB inhibitors that bind to the IKKβ ubiquitin-like domain (ULD)” (Eur J Med Chem, 2021).

What was measured:
Type in all cases: functional
RPMI-8226 = test: Anticancer activity against human RPMI-8226 cells assessed as cell growth inhibition incubated for 48 hrs by SRB method
SR = test: Anticancer activity against human SR cells assessed as cell growth inhibition incubated for 48 hrs by SRB method
Method in brief: (§1)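 NCI-60 panel (DTP). Cells in RPMI 1640 with 5% FBS, 2 mM L-glutamine, seeded at 5,000–40,000 per well by doubling time and preincubated 24 h at 37 °C, 5% CO2. Time-zero plates TCA-fixed. DMSO stocks diluted in medium with gentamicin, tested at 100 μM, 10 μM, 1 μM, 0.1 μM and 10 nM for 48 h. Cells fixed with cold TCA, stained with SRB, absorbance read at 515 nm.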

EKVX = test: Anticancer activity against human EKVX cells assessed as cell growth inhibition incubated for 48 hrs by SRB method; method in brief: as §1
MOLT-4 = test: Anticancer activity against human MOLT-4 assessed as cell growth inhibition incubated for 48 hrs by SRB method
HOP-92 = test: Anticancer activity against human HOP-92 cells assessed as cell growth inhibition incubated for 48 hrs by SRB method
K562 = test: Anticancer activity against human K562 cells assessed as cell growth inhibition incubated for 48 hrs by SRB method
NCI-H23 = test: Anticancer activity against human NCI-H23 cells assessed as cell growth inhibition incubated for 48 hrs by SRB method; method in brief: as §1
NCI-H460 = test: Anticancer activity against human NCI-H460 cells assessed as cell growth inhibition incubated for 48 hrs by SRB method; method in brief: as §1
NCI-H522 = test: Anticancer activity against human NCI-H522 cells assessed as cell growth inhibition incubated for 48 hrs by SRB method
COLO 205 = test: Anticancer activity against human COLO 205 cells assessed as cell growth inhibition incubated for 48 hrs by SRB method
HCT-116 = test: Anticancer activity against human HCT-116 cells assessed as cell growth inhibition incubated for 48 hrs by SRB method; method in brief: as §1
HCT-15 = test: Anticancer activity against human HCT-15 cells assessed as cell growth inhibition incubated for 48 hrs by SRB method; method in brief: as §1
HT-29 = test: Anticancer activity against human HT29 cells assessed as cell growth inhibition incubated for 48 hrs by SRB method; method in brief: as §1
KM12 = test: Anticancer activity against human KM12 cells assessed as cell growth inhibition incubated for 48 hrs by SRB method; method in brief: as §1
SF-268 = test: Anticancer activity against human SF-268 cells assessed as cell growth inhibition incubated for 48 hrs by SRB method; method in brief: as §1
SF-295 = test: Anticancer activity against human SF-295 cells assessed as cell growth inhibition incubated for 48 hrs by SRB method; method in brief: as §1
SF-539 = test: Anticancer activity against human SF-539 cells assessed as cell growth inhibition incubated for 48 hrs by SRB method
U-251 = test: Anticancer activity against human U-251 cells assessed as cell growth inhibition incubated for 48 hrs by SRB method
Method in brief: (§2)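 NCI-60 panel, SRB assay. Cells grown in RPMI 1640 with 5% FBS and 2 mM L-glutamine, seeded at 5,000–40,000 cells/well depending on doubling time, and preincubated 24 h at 37 °C with 5% CO2. Time-zero plates were TCA-fixed. Compounds came from DMSO stocks and were tested at 100 μM, 10 μM, 1 μM, 0.1 μM and 10 nM for 48 h. Cells were fixed with cold TCA and stained with 0.4% SRB, and the dye was solubilized in 10 mM Tris base with A515 read.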

LOX IMVI = test: Anticancer activity against human LOX IMVI cells assessed as cell growth inhibition incubated for 48 hrs by SRB method
Malme-3M = test: Anticancer activity against human MALME-3M cells assessed as cell growth inhibition incubated for 48 hrs by SRB method
M14 = test: Anticancer activity against human M14 cells assessed as cell growth inhibition incubated for 48 hrs by SRB method; method in brief: as §1
SK-MEL-28 = test: Anticancer activity against human SK-MEL-28 cells assessed as cell growth inhibition incubated for 48 hrs by SRB method; method in brief: as §1
UACC-62 = test: Anticancer activity against human UACC-62 cells assessed as cell growth inhibition incubated for 48 hrs by SRB method; method in brief: as §2
IGROV-1 = test: Anticancer activity against human IGROV-1 cells assessed as cell growth inhibition incubated for 48 hrs by SRB method; method in brief: as §1
OVCAR-4 = test: Anticancer activity against human OVCAR-4 cells assessed as cell growth inhibition incubated for 48 hrs by SRB method
OVCAR-5 = test: Anticancer activity against human OVCAR-5 cells assessed as cell growth inhibition incubated for 48 hrs by SRB method
OVCAR-8 = test: Anticancer activity against human OVCAR-8 cells assessed as cell growth inhibition incubated for 48 hrs by SRB method; method in brief: as §1
NCI/ADR-RES = test: Anticancer activity against human NCI/ADR-RES cells assessed as cell growth inhibition incubated for 48 hrs by SRB method; method in brief: as §1
786-0 = test: Anticancer activity against human 786-0 cells assessed as cell growth inhibition incubated for 48 hrs by SRB method; method in brief: as §1
A498 = test: Anticancer activity against human A498 cells assessed as cell growth inhibition incubated for 48 hrs by SRB method; method in brief: as §1
ACHN = test: Anticancer activity against human ACHN cells assessed as cell growth inhibition incubated for 48 hrs by SRB method; method in brief: as §1
CAKI-1 = test: Anticancer activity against human CAKI-1 cells assessed as cell growth inhibition incubated for 48 hrs by SRB method; method in brief: as §1
TK-10 = test: Anticancer activity against human TK-10 cells assessed as cell growth inhibition incubated for 48 hrs by SRB method; method in brief: as §2
UO-31 = test: Anticancer activity against human UO-31 cells assessed as cell growth inhibition incubated for 48 hrs by SRB method
Method in brief: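 NCI-60 panel, SRB assay. Time-zero plates were TCA-fixed. Compounds came from DMSO stocks and were tested at 100 μM, 10 μM, 1 μM, 0.1 μM and 10 nM for 48 h. Cells were fixed with cold TCA and stained with 0.4% SRB, and the dye was solubilized in 10 mM Tris base with A515 read.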

PC-3 = test: Anticancer activity against human PC-3 cells assessed as cell growth inhibition incubated for 48 hrs by SRB method; method in brief: as §1
DU-145 = test: Anticancer activity against human DU-145 cells assessed as cell growth inhibition incubated for 48 hrs by SRB method; method in brief: as §1
MCF7 = test: Anticancer activity against human MCF7 cells assessed as cell growth inhibition incubated for 48 hrs by SRB method; method in brief: as §1
MDA-MB-231 = test: Anticancer activity against human MDA-MB-231 cells assessed as cell growth inhibition incubated for 48 hrs by SRB method; method in brief: as §1
[1] = Anticancer activity against human HS 578T cells assessed as cell growth inhibition incubated for 48 hrs by SRB method
BT-549 = test: Anticancer activity against human BT-549 cells assessed as cell growth inhibition incubated for 48 hrs by SRB method; method in brief: as §1
T47D = test: Anticancer activity against human T47D cells assessed as cell growth inhibition incubated for 48 hrs by SRB method; method in brief: as §1

C=C1C(=O)O[C@H]2[C@H]1CC/C(COC(=O)NCc1ccc(OC)cc1)=C\CC[C@@]1(C)O[C@@H]21
GI50 (RPMI-8226): 260 nM | GI50 (SR): 300 nM | GI50 (EKVX): 1290 nM | GI50 (MOLT-4): 280 nM | GI50 (HOP-92): 240 nM | GI50 (K562): 370 nM | GI50 (NCI-H23): 550 nM | GI50 (NCI-H460): 2740 nM | GI50 (NCI-H522): 170 nM | GI50 (COLO 205): 240 nM | GI50 (HCT-116): 190 nM | GI50 (HCT-15): 240 nM | GI50 (HT-29): 260 nM | GI50 (KM12): 2350 nM | GI50 (SF-268): 750 nM | GI50 (SF-295): 10800 nM | GI50 (SF-539): 320 nM | GI50 (U-251): 960 nM | GI50 (LOX IMVI): 270 nM | GI50 (Malme-3M): 200 nM | GI50 (M14): 190 nM | GI50 (SK-MEL-28): 1180 nM | GI50 (UACC-62): 2860 nM | GI50 (IGROV-1): 320 nM | GI50 (OVCAR-4): 290 nM | GI50 (OVCAR-5): 280 nM | GI50 (OVCAR-8): 490 nM | GI50 (NCI/ADR-RES): 1460 nM | GI50 (786-0): 490 nM | GI50 (A498): 1790 nM | GI50 (ACHN): 180 nM | GI50 (CAKI-1): 720 nM | GI50 (TK-10): 310 nM | GI50 (UO-31): 190 nM | GI50 (PC-3): 350 nM | GI50 (DU-145): 160 nM | GI50 (MCF7): 1870 nM | GI50 (MDA-MB-231): 370 nM | GI50 [1]: 270 nM | GI50 (BT-549): 620 nM | GI50 (T47D): 790 nM

C=C1C(=O)O[C@H]2[C@H]1CC/C(COC(=O)NCCc1ccc(OC)cc1)=C\CC[C@@]1(C)O[C@@H]21
GI50 (RPMI-8226): 2850 nM | GI50 (SR): 2070 nM | GI50 (EKVX): 7450 nM | GI50 (MOLT-4): 2610 nM | GI50 (HOP-92): 1990 nM | GI50 (K562): 3080 nM | GI50 (NCI-H23): 4340 nM | GI50 (NCI-H460): 12200 nM | GI50 (NCI-H522): 1820 nM | GI50 (COLO 205): 1940 nM | GI50 (HCT-116): 1340 nM | GI50 (HCT-15): 1740 nM | GI50 (HT-29): 2150 nM | GI50 (KM12): 8360 nM | GI50 (SF-268): 10600 nM | GI50 (SF-295): 13500 nM | GI50 (SF-539): 1790 nM | GI50 (U-251): 11100 nM | GI50 (LOX IMVI): 1380 nM | GI50 (Malme-3M): 2440 nM | GI50 (M14): 1980 nM | GI50 (SK-MEL-28): 8970 nM | GI50 (UACC-62): 1710 nM | GI50 (IGROV-1): 2490 nM | GI50 (OVCAR-4): 2610 nM | GI50 (OVCAR-5): 2190 nM | GI50 (OVCAR-8): 3410 nM | GI50 (NCI/ADR-RES): 2650 nM | GI50 (786-0): 2770 nM | GI50 (A498): 10000 nM | GI50 (ACHN): 1760 nM | GI50 (CAKI-1): 4520 nM | GI50 (TK-10): 2520 nM | GI50 (UO-31): 1550 nM | GI50 (PC-3): 2730 nM | GI50 (DU-145): 1760 nM | GI50 (MCF7): 8080 nM | GI50 (MDA-MB-231): 1920 nM | GI50 [1]: 1890 nM | GI50 (BT-549): 2020 nM | GI50 (T47D): 13800 nM
